Values after ≈ are worked out from the molar mass of the structure shown.
Key:
Haemophilus influenzae [1] = assay: Antimicrobial activity against AcrA-deficient Haemophilus influenzae H128 after 24 hrs by broth microdilution method; type: functional; conditions: H128, 24 h
Summary of the method: (§1)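 Broth microdilution following NCCLS M7-A4; ATCC strains and clinical isolates from a provincial hospital.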

Streptococcus pneumoniae [2] = assay: Antimicrobial activity against Streptococcus pneumoniae N1387 after 24 hrs by broth microdilution method; type: functional; conditions: N1387, 24 h; summary of the method: as §1
Staphylococcus aureus [3] = assay: Antimicrobial activity against methicillin-resistant Staphylococcus aureus after 24 hrs by broth microdilution method; type: functional
Summary of the method: (§2)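 Broth microdilution following NCCLS M7-A4, using ATCC strains and clinical isolates from a provincial hospital.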

[4] = system: Staphylococcus epidermidis; assay: Antimicrobial activity against Staphylococcus epidermidis after 24 hrs by broth microdilution method; type: functional; summary of the method: as §1
Streptococcus pneumoniae [5] = assay: Antimicrobial activity against Streptococcus pneumoniae 1629 after 24 hrs by broth microdilution method; type: functional; conditions: Streptococcus pneumoniae, 1629, 24 h; summary of the method: as §1
Staphylococcus aureus [6] = assay: Antimicrobial activity against Staphylococcus aureus WCUH29 after 24 hrs by broth microdilution method; type: functional; conditions: WCUH29, 24 h; summary of the method: as §1
Haemophilus influenzae [7] = assay: Antimicrobial activity against Haemophilus influenzae H128 after 24 hrs by broth microdilution method; type: functional; conditions: H128, 24 h; summary of the method: as §1
Escherichia coli [8] = assay: Antimicrobial activity against Escherichia coli isolate 1 after 24 hrs by broth microdilution method; type: functional; conditions: isolate 1, 24 h; summary of the method: as §1
Moraxella catarrhalis = assay: Antimicrobial activity against Moraxella catarrhalis 1502 after 24 hrs by broth microdilution method; type: functional; conditions: Moraxella catarrhalis, 1502, 24 h; summary of the method: as §1
Enterococcus faecalis = assay: Antimicrobial activity against Enterococcus faecalis Isolate 1 after 24 hrs by broth microdilution method; type: functional; conditions: Isolate 1, 24 h; summary of the method: as §1
Streptococcus pyogenes [9] = assay: Antimicrobial activity against Streptococcus pyogenes 1307006P after 24 hrs by broth microdilution method; type: functional; summary of the method: as §1
Streptococcus pneumoniae [10] = assay: Antimicrobial activity against Streptococcus pneumoniae ERY2 after 24 hrs by broth microdilution method; type: functional; conditions: ERY2, 24 h; summary of the method: as §1
Streptococcus pyogenes [11] = assay: Antimicrobial activity against Streptococcus pyogenes 1308007P after 24 hrs by broth microdilution method; type: functional; summary of the method: as §1
Escherichia coli [12] = assay: Antimicrobial activity against Escherichia coli isolate 3 after 24 hrs by broth microdilution method; type: functional; conditions: isolate 3, 24 h; summary of the method: as §1
Staphylococcus aureus [13] = assay: Antimicrobial activity against Staphylococcus aureus OXFORD after 24 hrs by broth microdilution method; type: functional; summary of the method: as §2
Haemophilus influenzae [14] = assay: Antimicrobial activity against Haemophilus influenzae Q1 after 24 hrs by broth microdilution method; type: functional; conditions: Q1, 24 h; summary of the method: as §1
Staphylococcus aureus [15] = assay: Antimicrobial activity against Staphylococcus aureus after 24 hrs by broth microdilution method; type: functional; summary of the method: as §1
Escherichia coli [16] = assay: Antimicrobial activity against Escherichia coli isolate 2 after 24 hrs by broth microdilution method; type: functional; conditions: isolate 2, 24 h; summary of the method: as §1
Staphylococcus aureus [17] = assay: Antimicrobial activity against methicillin-susceptible Staphylococcus aureus after 24 hrs by broth microdilution method; type: functional; summary of the method: as §1
Enterococcus faecium = assay: Antimicrobial activity against Enterococcus faecium X7501 after 24 hrs by broth microdilution method; type: functional; conditions: X7501, 24 h; summary of the method: as §1
hERG (KCNH2) [18] = target: T1, hERG (KCNH2) (Homo sapiens, UniProt Q12809); assay: Inhibition of human ERG at 10 uM
T1 sequence (Q12809 whole entry): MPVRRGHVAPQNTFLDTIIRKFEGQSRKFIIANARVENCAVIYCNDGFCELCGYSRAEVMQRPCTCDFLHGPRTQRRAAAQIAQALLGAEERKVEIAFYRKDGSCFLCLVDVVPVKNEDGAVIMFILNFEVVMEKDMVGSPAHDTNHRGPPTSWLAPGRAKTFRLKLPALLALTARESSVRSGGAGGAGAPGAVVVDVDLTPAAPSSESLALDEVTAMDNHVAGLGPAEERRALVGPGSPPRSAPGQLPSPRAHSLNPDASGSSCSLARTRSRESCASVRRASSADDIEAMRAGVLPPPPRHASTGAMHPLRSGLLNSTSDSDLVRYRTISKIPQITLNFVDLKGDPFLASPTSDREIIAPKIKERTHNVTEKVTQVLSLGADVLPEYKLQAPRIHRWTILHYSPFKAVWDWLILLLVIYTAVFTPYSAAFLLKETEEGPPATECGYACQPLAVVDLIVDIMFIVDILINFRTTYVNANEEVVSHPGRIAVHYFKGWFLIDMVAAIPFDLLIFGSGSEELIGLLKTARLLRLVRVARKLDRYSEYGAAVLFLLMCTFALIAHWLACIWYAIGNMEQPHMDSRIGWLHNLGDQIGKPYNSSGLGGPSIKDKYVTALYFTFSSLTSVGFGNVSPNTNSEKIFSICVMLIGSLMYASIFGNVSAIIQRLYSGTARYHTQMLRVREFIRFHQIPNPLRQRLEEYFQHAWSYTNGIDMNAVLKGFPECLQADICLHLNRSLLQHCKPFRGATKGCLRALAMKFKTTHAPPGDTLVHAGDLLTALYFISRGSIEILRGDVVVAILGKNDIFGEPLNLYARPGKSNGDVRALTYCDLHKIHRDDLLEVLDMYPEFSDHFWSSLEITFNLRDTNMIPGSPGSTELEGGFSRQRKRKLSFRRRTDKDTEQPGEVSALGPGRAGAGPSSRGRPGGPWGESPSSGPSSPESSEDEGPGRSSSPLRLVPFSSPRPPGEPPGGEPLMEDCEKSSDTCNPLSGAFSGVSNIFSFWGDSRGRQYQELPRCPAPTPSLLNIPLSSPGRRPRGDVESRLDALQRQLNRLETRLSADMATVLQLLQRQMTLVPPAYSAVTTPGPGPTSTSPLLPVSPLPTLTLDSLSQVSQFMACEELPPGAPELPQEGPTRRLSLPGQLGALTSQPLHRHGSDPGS

[19] = Half life in Sprague-Dawley rat at 5 mg/kg, iv; type: ADME, organism-based; parameters: dose 5 mg/kg, route intravenous; conditions: in vivo
[20] = Tmax in Sprague-Dawley rat at 25 mg/kg, po; type: ADME, organism-based; parameters: dose 25 mg/kg, route oral; conditions: in vivo
[21] = Cmax in Sprague-Dawley rat at 25 mg/kg, po; type: ADME, organism-based; parameters: dose 25 mg/kg, route oral; conditions: in vivo
[22] = Clearance in Sprague-Dawley rat at 5 mg/kg, iv; type: ADME, organism-based; parameters: dose 5 mg/kg, route intravenous; conditions: in vivo
[23] = Mean residence time (0 to t) in Sprague-Dawley rat at 5 mg/kg, iv; type: ADME, organism-based; parameters: dose 5 mg/kg, route intravenous; conditions: in vivo
[24] = AUC (0 to t) in Sprague-Dawley rat at 25 mg/kg, po; type: ADME, organism-based; parameters: dose 25 mg/kg, route oral; conditions: plasma
[25] = Volume of distribution at steady state in Sprague-Dawley rat at 5 mg/kg, iv; type: ADME, organism-based; parameters: dose 5 mg/kg, route intravenous; conditions: in vivo, read-out: Vdss
[26] = AUC (0 to t) in Sprague-Dawley rat at 5 mg/kg, iv; type: ADME, organism-based; parameters: dose 5 mg/kg, route intravenous; conditions: plasma
[27] = AUC (0 to infinity) in Sprague-Dawley rat at 5 mg/kg, iv; type: ADME, organism-based; parameters: time infinity, dose 5 mg/kg, route intravenous; conditions: plasma
hERG (KCNH2) [28] = target: T1, hERG (KCNH2); assay: Inhibition of human ERG at 1 uM
[29] = Half life in Sprague-Dawley rat at 25 mg/kg, po; type: ADME, organism-based; parameters: dose 25 mg/kg, route oral; conditions: in vivo
[30] = AUC (0 to infinity) in Sprague-Dawley rat at 25 mg/kg, po; type: ADME, organism-based; parameters: dose 25 mg/kg, route oral, time infinity; conditions: plasma
[31] = Mean residence time (0 to t) in Sprague-Dawley rat at 25 mg/kg, po; type: ADME, organism-based; parameters: dose 25 mg/kg, route oral; conditions: in vivo
[32] = Oral bioavailability in Sprague-Dawley rat at 25 mg/kg; type: ADME, organism-based; conditions: in vivo

For `O=CN(O)C[C@@H](CC1CCCC1)C(=O)N1CC=C[C@H]1C(=O)Nc1ccc(F)cc1`, the MIC (Haemophilus influenzae [1]) was at most 0.06 µg/mL, the MIC (Streptococcus pneumoniae [2]) was 0.5 µg/mL (≈ 1.24 µM) and the MIC (Staphylococcus aureus [3]) was 0.25 µg/mL (≈ 0.62 µM). For the same molecule, the MIC [4] was 1 µg/mL (≈ 2.48 µM), the MIC (Streptococcus pneumoniae [5]) was 1 µg/mL (≈ 2.48 µM) and the MIC (Staphylococcus aureus [6]) was 0.125 µg/mL (≈ 0.31 µM). It also gave an MIC (Haemophilus influenzae [7]) of 2 µg/mL (≈ 4.96 µM), an MIC (Escherichia coli [8]) of 32 µg/mL (≈ 79.3 µM) and an MIC (Moraxella catarrhalis) of at most 0.06 µg/mL. It also gave an MIC (Enterococcus faecalis) of 2 µg/mL (≈ 4.96 µM), an MIC (Streptococcus pyogenes [9]) of 0.25 µg/mL (≈ 0.62 µM) and an MIC (Streptococcus pneumoniae [10]) of 1 µg/mL (≈ 2.48 µM). It also gave an MIC (Streptococcus pyogenes [11]) of 0.25 µg/mL (≈ 0.62 µM), an MIC (Escherichia coli [12]) of 32 µg/mL (≈ 79.3 µM) and an MIC (Staphylococcus aureus [13]) of 1 µg/mL (≈ 2.48 µM). For the same molecule, the MIC (Haemophilus influenzae [14]) was 2 µg/mL (≈ 4.96 µM), the MIC (Staphylococcus aureus [15]) was 0.25 µg/mL (≈ 0.62 µM) and the MIC (Escherichia coli [16]) was 64 µg/mL (≈ 159 µM). The MIC (Staphylococcus aureus [17]) was 0.5 µg/mL (≈ 1.24 µM) and the MIC (Enterococcus faecium) was 1 µg/mL (≈ 2.48 µM).
`Cc1cnc(NC(=O)[C@@H]2C=CCN2C(=O)[C@H](CC2CCCC2)CN(O)C=O)s1` gave an MIC (Haemophilus influenzae [1]) of at most 0.06 µg/mL, an inhibition at 10 µM (hERG (KCNH2) [18]) of 15.9% and a half-life [19] of 2.68 h. The MIC (Streptococcus pneumoniae [2]) was 0.25 µg/mL (≈ 0.615 µM), the MIC (Staphylococcus aureus [3]) was 0.125 µg/mL (≈ 0.307 µM) and the Tmax [20] was 0.625 h. It also gave an MIC [4] of 0.0625 µg/mL (≈ 0.154 µM), an MIC (Streptococcus pneumoniae [5]) of 0.5 µg/mL (≈ 1.23 µM) and a Cmax [21] of 4560 ng/mL. It also gave an MIC (Staphylococcus aureus [6]) of at most 0.06 µg/mL, an MIC (Haemophilus influenzae [7]) of 2 µg/mL (≈ 4.92 µM) and an MIC (Escherichia coli [8]) of 16 µg/mL (≈ 39.4 µM). It also gave an MIC (Moraxella catarrhalis) of at most 0.06 µg/mL, a clearance [22] of 18.6 mL/min/kg and an MIC (Enterococcus faecalis) of 2 µg/mL (≈ 4.92 µM). For the same molecule, the MIC (Streptococcus pyogenes [9]) was 0.25 µg/mL (≈ 0.615 µM), the MRT last [23] was 1.24 h and the AUC(0-t) [24] was 12200 ng·h/mL. For the same molecule, the Vd [25] was 1.37 L/kg, the AUC(0-t) [26] was 4700 ng·h/mL and the MIC (Streptococcus pneumoniae [10]) was 0.5 µg/mL (≈ 1.23 µM). The MIC (Streptococcus pyogenes [11]) was 0.5 µg/mL (≈ 1.23 µM), the MIC (Escherichia coli [12]) was 32 µg/mL (≈ 78.7 µM) and the AUC(0-inf) [27] was 4700 ng·h/mL. For the same molecule, the inhibition at 1 µM (hERG (KCNH2) [28]) was 5.38%, the MIC (Staphylococcus aureus [13]) was 0.25 µg/mL (≈ 0.615 µM) and the MIC (Haemophilus influenzae [14]) was 2 µg/mL (≈ 4.92 µM). For the same molecule, the MIC (Staphylococcus aureus [15]) was 0.0312 µg/mL (≈ 0.0769 µM), the half-life [29] was 3.31 h and the AUC(0-inf) [30] was 12300 ng·h/mL. For the same molecule, the MRT last [31] was 3.39 h, the MIC (Escherichia coli [16]) was 16 µg/mL (≈ 39.4 µM) and the bioavailability [32] was 52.3%. For the same molecule, the MIC (Staphylococcus aureus [17]) was 0.25 µg/mL (≈ 0.615 µM) and the MIC (Enterococcus faecium) was 0.5 µg/mL (≈ 1.23 µM).

Source: ChEMBL document CHEMBL3352487, “Synthesis, antibacterial activity, and biological evaluation of formyl hydroxyamino derivatives as novel potent peptide deformylase inhibitors against drug-resistant bacteria” (Eur J Med Chem, 2014)
